Bioassay records as filed in PubChem.
NLRP3 yeast inh = blocks the NALP3 inflammasome reconstituted in yeast | inhibition, % at 10 µM | Yeast reconstituted NLRP3/ASC/caspase-1, beta-gal luminescence, 24 h | actives 0.39% (n = 330,000);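 active means inhibition of 50% or more; inactive means inhibition below 50%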;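 further: plate controls were induced DMSO wells for no effect and uninduced yeast grown without galactose for full effect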
Calb FLC = affects C. albicans growth with fluconazole | C. albicans CaCi-2 + fluconazole, Alamar Blue growth, 48 h | growth inhibition, % (concentration not given with the values) | actives 0.57% (n = 300,000) | AID 1979;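 active means growth inhibition above about 58% in most replicates, limit read from the data, passing the limit was not always enough; inconclusive means exactly half the replicates above a set limit; inactive means most replicates below a set limit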;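 further: all wells also contain fluconazole at 8 µg/ml as a sub-toxic cotreatment; 0% = median of DMSO wells and 100% = median of geldanamycin control wells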
T cruzi repl = T. cruzi replication inhibition; T. cruzi beta-gal in NIH3T3, luminescence, 90 h; inhibition, % (no concentration beside the values); actives 1.4% (n = 300,000);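 active means mean inhibition across valid replicates above about 55%, limit read from the data; inconclusive means mean below that limit but half or more replicates reach it; inactive means mean below it, under half of replicates reach it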;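 further: signal also drops with host cell toxicity which is not excluded here; 0% = plate median of DMSO wells and 100% = zero luminescence signal; higher percent means less beta-gal luminescence so fewer parasites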
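Material: NIH/3T3 host cells with β-galactosidase reporter T. cruzi; Input: 5,000 host fibroblasts per well; Medium: DMEM, 2% fetal bovine serum; Compound: 50 nL DMSO compound solution per well; Schedule: 3 h host attachment, then at least 90 h co-culture; Detection: luminescent β-galactosidase signal after 60 min lysis.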
Lmaj promast = reduces viability of Leishmania major promastigotes; resazurin fluorescence viability; inhibition, % at 10 µM; actives 9% (n = 200,000); AID 1063; in the data active means inhibition above about 50%;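 further: promastigotes grown with compound for 44 hours at 28 °C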
PolyA inh = inhibitors of polyadenylation in S. cerevisiae; S. cerevisiae SKY197-pL101 polyadenylation reporter, beta-gal luminescence; efflux-impaired pdr1/pdr3 knockout yeast; score 100 = 6 SD above DMSO; activity score, % at 12 µM; actives 0.02% (n = 300,000);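 active means lowest replicate activity score at least 50, where 100 means six control SD above control mean; inconclusive means lowest score under 50 but half or more replicates reach 50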;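 further: yeast exposed to compound for 9 h at 30 °C; higher score means more reporter readthrough which indicates perturbed polyadenylation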
NALP1 yeast inh = inhibitors of NALP1 inflammasome in yeast; actives 0.61% (n = 280,000); inhibition, % at 10 µM; S. cerevisiae NALP1/ASC/caspase-1 growth, X-gal OD620, 72 h; in the data active means inhibition mostly above about 24%, no sharp cut-off; inactive means mostly below about 32%
* hit, by the source's call; ? = inconclusive; . = not tested or not shown. This is one part of a sample in which hits are shown more often than they occur.

SMILES | NLRP3 yeast inh | Calb FLC | T cruzi repl | Lmaj promast | PolyA inh | NALP1 yeast inh
Cc1cccc(N2C(=O)/C(=C\c3ccc(OC(F)F)cc3)c3ccccc3C2=O)c1 | -1.3 | ? | -1.1 | 4.8 | -3.8 | 24.2
CCOC(=O)C1CCN(C(=O)COC(=O)c2ccccc2C(=O)c2ccc(Cl)cc2)CC1 | 26.3 | 4.3 | -4.0 | . | 4.3 | .
CCCCCCCCCCOC(=O)C[N+](C)(C)C/C=C(/C)Cl | 24.5 | -37.3 | -0.5 | 100.2* | 6.2 | 43.6
COc1ccc(Cl)cc1NC(=O)CN(C)C(=O)c1cccc2cccnc12 | 2.1 | . | . | . | . | .
Fc1ccccc1N1CCN(CC2CC3C=CC2C3)CC1 (stereo not given) | 14.5 | -15.5 | 14.8 | 89.5* | -17.7 | 7.2
CC(C)(C)NC(=S)NC(=O)C12CC3CCC(CC(C3)C1)C2 | 24.0 | -38.0 | 28.8 | 6.7 | -10.5 | 42.4
Cc1cccc(/C=N\Nc2nnc(-c3ccccc3)c(=O)[nH]2)c1 | 13.0 | 2.6 | -24.6 | 68.2* | 21.6 | 22.2
Nc1cc(N)nc(SCc2nnnn2-c2ccc(Cl)cc2)n1 | 17.7 | 6.7 | -19.4 | 34.6 | -2.1 | 16.0
Cc1ccccc1NC(=S)N1CCCC(c2nc3ccccc3[nH]2)C1 (stereo not given) | 7.3 | 9.4 | 71.6* | 4.0 | -4.1 | -10.0
O=C(c1ccccc1)N1CCN(C(=S)NCc2ccco2)CC1 | 6.5 | -6.5 | 5.3 | -6.3 | -6.9 | 5.5
CC(C)(C)C(=O)N1CCN(c2c(Cl)cccc2[N+](=O)[O-])CC1 | 28.1 | -4.1 | 7.7 | 7.5 | -12.7 | 27.7
O=C(CSc1nc2ccccc2c(=O)n1CCCN1CCOCC1)c1c[nH]c2ccccc12 | 16.7 | 20.9 | 20.9 | 53.2* | -9.1 | 10.8
CCNC(=S)NC1CC2CCCC(C1)N2Cc1ccc(C)cc1 (stereo not given) | 7.9 | -5.8 | 10.8 | . | 5.9 | -8.7
Cc1ccc(C(C)C)cc1S(=O)(=O)Nc1ccncc1 | 2.1 | 3.6 | -14.0 | . | -8.0 | 8.1
COC(=O)C1=C(C)N=C2SC(C#N)=C(N)N2C1c1ccc(OCc2ccccc2)cc1 (stereo not given) | 8.9 | 8.0 | 19.2 | 97.7* | -7.1 | 2.6
CC(C)C1=CC2=CCC3C(C)(C(=O)O)CCCC3(C)C2CC1 (stereo not given) (tested in a mixture with another compound) | 15.2 | 1.3 | 10.9 | . | -22.4 | 10.7
COc1ccc(C2=NN(C(=O)CCCC(=O)O)C(c3cn(-c4ccccc4)nc3-c3ccccc3)C2)cc1 (stereo not given) | 12.6 | 5.2 | -0.7 | . | -12.2 | .
Cc1cc(C)cc(NC(=S)NN)c1 | 3.7 | -22.4 | -26.0 | -1.8 | 2.4 | -8.0
CCOCCOCN(C#N)c1nc(OC)nc(N(C)C)n1 | -15.7 | -8.9 | -10.6 | -7.2 | -10.6 | 6.2
O=C(NC(NC(=S)Nc1cccc(Cl)c1)C(Cl)(Cl)Cl)OCc1ccccc1 (stereo not given) | 25.8 | -18.1 | 7.0 | 100.2* | -3.0 | -1.3
CCOc1ccc(CCNC(=O)COC(=O)CSc2ccc(C)cc2)cc1OCC | 16.5 | . | . | . | . | .
CC1CCN(c2ccc(C(=O)NCc3ccco3)cc2[N+](=O)[O-])CC1 | 23.1 | ? | 2.9 | 50.5* | 2.2 | 21.7
COCCCNC(CC(=O)Nc1ccccc1C(=O)OC)C(=O)O (stereo not given) | . | . | . | -3.7 | . | .
O=[N+]([O-])c1cc2c(cc1Br)CCN2 | -14.8 | 4.8 | 2.0 | -1.4 | -2.1 | 9.6
Cc1cc([N+](=O)[O-])nn1CCCC(=O)Nc1ccc(Cl)cc1Cl | 7.9 | -13.6 | -0.6 | 2.7 | 7.1 | 3.5
SMILES | NLRP3 yeast inh | Calb FLC | T cruzi repl | Lmaj promast | PolyA inh | NALP1 yeast inh
Cc1ccc(-n2c(SCC(=O)NCCN3C(=O)CSC3=O)nnc2-c2ccccc2)cc1 | -5.5 | -0.4 | 9.4 | 61.8* | -1.5 | 21.1
CN(Cc1cccc(F)c1)C(=O)C1CC(=O)N(c2ccc3c(c2)OCCO3)C1 (stereo not given) | 7.3 | . | . | . | . | .
C=CCOn1c(=O)c(-c2cc3ccccc3o2)[n+]([O-])c2ccccc21 | 20.0 | 9.9 | 10.5 | -8.0 | 3.7 | 28.3*
O=C(COC(=O)c1cc(Cl)ccc1O)NCC1CCCO1 (stereo not given) | 5.0 | 2.4 | -10.3 | . | -11.9 | .
CCOC(=O)c1sc(NC(=O)C2CC(=O)N(c3ccc4c(c3)OCCO4)C2)nc1C (stereo not given) | 7.0 | . | . | . | . | .
Cc1ccc(-c2nc3cccnc3o2)cc1NC(=O)COc1ccc(Cl)cc1C | 9.7 | 2.1 | 6.7 | 94.4* | -5.4 | 0.0
O=C(NCCCN1CCCC1=O)c1ccc([N+](=O)[O-])s1 | 32.9 | 5.8 | 60.1* | . | 12.8 | .
O=C(Nc1nnc(SCc2ccc(F)cc2)s1)c1cccnc1Cl | 11.8 | 1.2 | 4.8 | 10.6 | 1.6 | -13.4
OC(COCc1cccs1)CN1CCN(c2ccccn2)CC1 (stereo not given) | 5.4 | -1.0 | -6.7 | -3.9 | -1.6 | -5.9
COc1ccc(NC(=O)COc2ccc(C)cc2)c([N+](=O)[O-])c1 | 18.7 | -16.8 | -1.3 | -2.5 | 5.4 | 6.6
COc1ccc2c(/C=C/c3cc[n+](C)cc3)c[nH]c2c1 | 18.3 | 0.4 | 53.9 | . | 17.1 | 16.2
COc1cccc(/C=C2\C(=O)N(c3cccc(C)c3)C(=O)c3ccccc32)c1 | 0.0 | 1.9 | -18.2 | 73.1* | 15.7 | 35.7
CC(Cl)C(=O)c1ccc2c(c1)CCN2C(=O)C1CC1 (stereo not given) | -9.2 | -20.2 | -15.6 | 95.6* | 26.0 | -9.7
COc1ccccc1N=CC=C1OC(C)(C)C(C)(C)O1 | -9.2 | 10.0 | 58.5* | 16.2 | 6.2 | -6.3
COc1cccc(CC2(CO)CCCN(Cc3ccc(-c4ccco4)cc3)C2)c1 (stereo not given) | 10.0 | -29.5 | 57.7* | 19.4 | -4.2 | 14.5
O=C(c1ccc(Cl)cc1)C(Cn1cncn1)C(Sc1ccccc1)c1ccccc1 (stereo not given) | 13.6 | -5.8 | 12.6 | 91.8* | -4.5 | 2.5
O=S(=O)(/C=C/c1ccccc1)N1CCN(c2nc(-c3cccnc3)nc3ccccc23)CC1 | 20.9 | -3.7 | 34.0 | 52.5* | 10.4 | 3.3
Cc1onc(-c2ccccc2)c1C(=O)NC(=S)NNC(=O)c1ccccc1O | 5.0 | 23.5 | -13.7 | 66.9* | 17.5 | 28.8
CCOC(=O)N1CCN(S(=O)(=O)c2ccc3c4c(cccc24)C(=O)N3)CC1 | 3.0 | -2.5 | -6.0 | . | 0.4 | 16.7
CCCCCCCNC(=O)c1ccc(N2CCC3(CC2)OCCO3)c([N+](=O)[O-])c1 | 30.1 | -1.7 | 24.1 | 94.1* | 14.9 | 30.1
O=C(Oc1cccc2cccnc12)c1cccs1 | 19.7 | -7.2 | 23.9 | 99.6* | -11.1 | 13.9
